From publication PMC8733272 (iScience, 2021)
Substitutions are numbered along the chain they refer to.

What was measured:
[1] = target: T1, WT-Parkin (Homo sapiens, UniProt O60260); experiment: Parkin catalytic poly-auto-Ub TR-FRET assay; type: biochemical; settings: for activity in TR-FRET autoubiquitination assay: WT-Parkin with pUb
T1 sequence (O60260 1-465): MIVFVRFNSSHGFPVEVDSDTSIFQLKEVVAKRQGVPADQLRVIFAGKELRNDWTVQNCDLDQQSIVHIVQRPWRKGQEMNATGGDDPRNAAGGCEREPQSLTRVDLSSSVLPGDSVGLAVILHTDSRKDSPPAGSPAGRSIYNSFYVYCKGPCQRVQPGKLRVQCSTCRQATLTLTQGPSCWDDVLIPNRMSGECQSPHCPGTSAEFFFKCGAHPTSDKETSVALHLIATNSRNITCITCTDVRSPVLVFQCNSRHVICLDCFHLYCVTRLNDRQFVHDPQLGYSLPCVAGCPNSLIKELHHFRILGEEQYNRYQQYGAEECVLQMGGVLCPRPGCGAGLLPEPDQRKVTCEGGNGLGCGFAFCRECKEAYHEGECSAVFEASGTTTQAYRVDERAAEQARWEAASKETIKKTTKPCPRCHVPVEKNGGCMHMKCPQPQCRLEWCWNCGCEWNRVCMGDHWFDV

[2] = target: N-terminally tagged W403A-Parkin (UniProt O60260)
[3] = target: T2, WT-Parkin (substrate His-Miro1 186-591) (Homo sapiens, UniProt O60260); experiment: Miro1 ubiquitination assay by Western blot; type: biochemical; settings: His-Miro1 (186-591) substrate
T2 sequence (O60260 1-465): T1 sequence (O60260 1-465)
Outline: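 Run as the TR-FRET reaction with untagged WT-Parkin. Test compound was pre-incubated 30 min with E1, E2, Parkin and His-Miro1 186-591 (250 nM final); the 2X mix held 40 nM E1, 800 nM E2 and 100 nM Parkin. After 20 min the reaction was stopped in SDS sample buffer, then run on 4–12% bis-tris SDS-PAGE, PVDF transfer and IR-dye secondary imaging.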

[4] = system: SH-SY5Y cells expressing the MitoQC construct; experiment: MitoQC mitophagy assay; type: cell-based; settings: 1 h pre-incubation, Antimycin + Oligomycin
Outline: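 SH-SY5Y cells carrying MitoQC were seeded at 1.6×10^4 cells/well on attachment factor and recovered 72 h. Cells were pre-treated 1 h with test compound, then given 5 μM Antimycin + 10 μM Oligomycin or DMSO for 8 h unless stated otherwise. Fixed in 2% PFA on ice 30 min, DAPI-stained, and imaged at 64x (25 fields, 4 replicate wells). mCherry puncta (mitolysosomes) were counted.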

[5] = target: Human MDR1 efflux transporter (MDCK-MDR1 cells) (Homo sapiens, UniProt P08183); experiment: MDCK-MDR1 bidirectional permeability / efflux; type: in vitro ADME; settings: average of inward and outward permeability
Human MDR1 efflux transporter (MDCK-MDR1 cells), sequence (P08183 whole entry): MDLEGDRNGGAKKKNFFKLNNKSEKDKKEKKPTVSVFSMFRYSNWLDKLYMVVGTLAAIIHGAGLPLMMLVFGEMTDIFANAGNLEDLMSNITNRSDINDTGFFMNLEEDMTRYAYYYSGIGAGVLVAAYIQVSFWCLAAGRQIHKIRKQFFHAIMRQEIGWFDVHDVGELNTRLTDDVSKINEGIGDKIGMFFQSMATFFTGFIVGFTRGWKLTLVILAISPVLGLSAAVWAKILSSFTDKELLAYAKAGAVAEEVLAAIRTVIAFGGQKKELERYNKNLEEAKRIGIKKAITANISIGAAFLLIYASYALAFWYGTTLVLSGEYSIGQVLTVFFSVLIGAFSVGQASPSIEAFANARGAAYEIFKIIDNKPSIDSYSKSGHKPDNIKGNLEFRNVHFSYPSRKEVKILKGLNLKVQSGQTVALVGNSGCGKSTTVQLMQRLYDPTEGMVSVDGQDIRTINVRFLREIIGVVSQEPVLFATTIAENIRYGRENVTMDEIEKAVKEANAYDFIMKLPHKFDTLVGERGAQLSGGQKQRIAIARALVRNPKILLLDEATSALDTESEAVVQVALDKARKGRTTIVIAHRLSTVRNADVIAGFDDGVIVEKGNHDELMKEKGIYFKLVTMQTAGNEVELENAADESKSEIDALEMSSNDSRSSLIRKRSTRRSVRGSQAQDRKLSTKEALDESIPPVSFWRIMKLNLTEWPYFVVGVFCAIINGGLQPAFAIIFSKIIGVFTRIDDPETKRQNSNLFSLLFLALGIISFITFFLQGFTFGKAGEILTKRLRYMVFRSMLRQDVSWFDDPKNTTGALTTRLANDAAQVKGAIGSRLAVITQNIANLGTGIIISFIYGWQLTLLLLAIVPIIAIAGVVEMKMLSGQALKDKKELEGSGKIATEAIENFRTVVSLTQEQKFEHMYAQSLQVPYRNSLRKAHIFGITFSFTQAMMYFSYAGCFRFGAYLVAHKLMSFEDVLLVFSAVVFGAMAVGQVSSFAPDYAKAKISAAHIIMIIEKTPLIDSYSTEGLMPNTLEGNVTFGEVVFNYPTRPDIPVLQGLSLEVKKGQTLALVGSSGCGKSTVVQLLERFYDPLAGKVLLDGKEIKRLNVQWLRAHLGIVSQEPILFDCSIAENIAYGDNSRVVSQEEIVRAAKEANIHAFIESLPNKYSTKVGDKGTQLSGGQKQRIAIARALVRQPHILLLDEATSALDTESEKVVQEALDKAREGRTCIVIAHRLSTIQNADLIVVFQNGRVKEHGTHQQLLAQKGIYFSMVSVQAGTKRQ
Outline: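 MDCK-MDR1 cells were seeded at 0.28×10^6 cells/mL on the apical side of transwell inserts and grown 7 days, with two media changes. Monolayers were rinsed in HBSS/1% HEPES pH 7.4. 1 μM test compound was added to the donor side (A>B and B>A); receivers held buffer with 1% BSA. Plates were shaken 2 h at 37°C. Donor was sampled at 0 and 120 min, receiver at 2 h, and quenched with acetonitrile plus internal standard for LC-MS/MS. Post-assay TEER had to exceed 430 ohm∗cm2. Papp = (dQ/dt)(1/C0)(1/A); ER = Papp B>A / Papp A>B.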

[6] = target: T1, WT-Parkin; experiment: Parkin autoubiquitination by Western blot; type: biochemical; settings: 5 min reaction at 37°C
Outline: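 Untagged WT-Parkin was pre-incubated 30 min at 37°C with E1, E2 and test compound; the 2X mix held 40 nM E1, 800 nM E2 and 100 nM Parkin. Then 2X substrate mix was added (760 nM fluorescein-Ub, 50 μM ubiquitin, 10 μM pUb, 2 mM ATP) in HEPES pH 7.4 buffer with 1% DMSO, in 40 μL. Stopped after 5 min with SDS sample buffer; polyubiquitin smears were read by Western blot.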

[7] = target: T3, N-terminally tagged WT-Parkin (Homo sapiens, UniProt O60260); experiment: In vitro ubiquitin vinyl sulfone; type: biochemical; settings: 3 μM pUb, 2 h, no E1, E2 or ATP
T3 sequence (O60260 1-465): T1 sequence (O60260 1-465)
Outline: (§1)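 Tagged Parkin (WT or W403A), 2 μM, incubated with 10 μM Ub-VS and 3 μM pUb. Test compound at 0, 0.09, 0.27, 0.8, 2.5, 7.4, 22.2, 66.7 and 200 μM. Buffer: 50 mM HEPES, 150 mM NaCl, 1 mM TCEP, pH 8.0. Final DMSO 2% (v/v).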

[8] = target: T4, N-terminally tagged W403A-Parkin (Homo sapiens, UniProt O60260, W403A); experiment: In vitro ubiquitin vinyl sulfone; type: biochemical; settings: 3 μM pUb, 1 h
T4 sequence (O60260 1-465 W403A): T1 sequence (O60260 1-465) with W403A
Outline: as §1

Molecule: CC(C)[C@H]1Cn2ncc(-c3ccc(C(=O)N4CCCc5ccccc54)cc3)c2CN1C(=O)Cc1ccccc1 [BIO-1966560, (S)-1-(6-isopropyl-3-(4-(1,2,3,4-tetrahydroquinoline-1-carbonyl)phenyl)-6,7-dihydropyrazolo[1,5-a]pyrazin-5(4H)-yl)-2-phenylethan-1-one]
- activity in TR-FRET autoubiquitination assay [1]: inactive

Molecule: Phospho-ubiquitin (pUb): Human Recombinant pSer65-Ubiquitin (from UniProt P0CG48 1-76) (natural protein)
- EC50 of pUb for Ub-VS charging of W403A-Parkin (gel shift), without BIO-2007817 [2]: 5.4 μM

Molecule: C[C@@H]1Cn2ncc(-c3ccc(C(=O)N4CCCc5ccccc54)cc3)c2CN1C(=O)[C@H](C)c1ccccc1 [BIO-1967174, (R)-1-((R)-6-methyl-3-(4-(1,2,3,4-tetrahydroquinoline-1-carbonyl)phenyl)-6,7-dihydropyrazolo[1,5-a]pyrazin-5(4H)-yl)-2-phenylpropan-1-one]
- activity in TR-FRET autoubiquitination assay [1]: weakly active
- Miro1 ubiquitination by Western blot [3]: enhance the rate of monoubiquitination of Miro1 substrate to a level comparable to that of W403A-Parkin

Molecule: C[C@H](C(=O)N1Cc2c(-c3ccc(C(=O)N4CCCc5ccccc54)cc3)cnn2C[C@H]1C)c1ccccc1 [BIO-1967173, (S)-1-((R)-6-methyl-3-(4-(1,2,3,4-tetrahydroquinoline-1-carbonyl)phenyl)-6,7-dihydropyrazolo[1,5-a]pyrazin-5(4H)-yl)-2-phenylpropan-1-one]
- effect on mitophagy, MitoQC [4]: no enhanced MitoQC activity

Molecule: CO[C@H](C(=O)N1Cc2c(-c3ccc(C(=O)N4CCCc5ccccc54)cn3)cnn2C[C@H]1C(C)C)c1cnn(C)c1 (single isomer, unassigned) [BIO-2007967]
- EC50 ([1]; EC50 (μM), WT-Parkin, 5 μM pUb, averaged technical replicates n = 2): < 0.2 µM

Molecule: CO[C@H](C(=O)N1Cc2c(-c3ccc(C(=O)N4CCCc5ccccc54)cc3)cnn2C[C@H]1C(C)C)c1ccccc1 (single isomer, unassigned) [BIO-2008550]
- effect on mitophagy, MitoQC [4]: no enhanced MitoQC activity

Molecule: Cc1n[nH]c(CC(=O)N2Cc3c(-c4ccc(C(=O)N5CCCc6ccccc65)cc4)cnn3C[C@H]2C)n1 [BIO-1984542, (R)-2-(3-methyl-1H-1,2,4-triazol-5-yl)-1-(6-methyl-3-(4-(1,2,3,4-tetrahydroquinoline-1-carbonyl)phenyl)-6,7-dihydropyrazolo[1,5-a]pyrazin-5(4H)-yl)ethan-1-one]
- activity in TR-FRET autoubiquitination assay [1]: inactive
- MDR1-MDCK avg (average of Papp AB/BA) [5]: 4.4 ×10⁻⁶ cm/s
- Parkin autoubiquitination by Western blot [6]: inactive
- Miro1 ubiquitination by Western blot [3]: inactive
- Ub-VS charging of WT-Parkin [7]: no significant activity

Molecule: CC(C)[C@@H]1Cn2ncc(-c3ccc(C(=O)N4CCCc5ccccc54)cc3)c2CN1C(=O)Cc1ccccc1 [BIO-1966561, (R)-1-(6-isopropyl-3-(4-(1,2,3,4-tetrahydroquinoline-1-carbonyl)phenyl)-6,7-dihydropyrazolo[1,5-a]pyrazin-5(4H)-yl)-2-phenylethan-1-one]
- potency improvement (fold) over parent analog ([1]; from TR-FRET EC50): 5 fold

Molecule: C[C@H](C(=O)N1Cc2c(-c3ccc(C(=O)N4CCCc5ccccc54)cc3)cnn2C[C@@H]1C)c1ccccc1 [BIO-1968010, (S)-1-((S)-6-methyl-3-(4-(1,2,3,4-tetrahydroquinoline-1-carbonyl)phenyl)-6,7-dihydropyrazolo[1,5-a]pyrazin-5(4H)-yl)-2-phenylpropan-1-one]
- activity in TR-FRET autoubiquitination assay [1]: inactive

Molecule: C[C@@H](C(=O)N1Cc2c(-c3ccc(C(=O)N4CCCc5ccccc54)cc3)cnn2C[C@@H]1C)c1ccccc1 [BIO-1968011, (R)-1-((S)-6-methyl-3-(4-(1,2,3,4-tetrahydroquinoline-1-carbonyl)phenyl)-6,7-dihydropyrazolo[1,5-a]pyrazin-5(4H)-yl)-2-phenylpropan-1-one]
- activity in TR-FRET autoubiquitination assay [1]: inactive

Molecule: CO[C@@H](C(=O)N1Cc2c(-c3ccc(C(=O)N4CCCc5ccccc54)cc3)cnn2C[C@H]1C(C)C)c1cnn(C)c1 (single isomer, unassigned) [BIO-2007818]
- Parkin autoubiquitination by Western blot [6]: reduced ability to induce Parkin autoubiquitination
- Miro1 ubiquitination by Western blot [3]: reduced ability
- Ub-VS charging of WT-Parkin [7]: to a lesser extent
- Ub-VS charging of W403A-Parkin [8]: to a lesser extent
